Bioassay records from PubChem BioAssay.
Most compounds without a hit are left out; they make up all but 3.5% or so of the library.
MrgX1 antag = human MrgX1 receptor antagonism, primary screen; Q96LB2; MRGX1-HEK293 calcium flux, Fluo-4, BAM8-22 antagonism; stronger effect = lower value; B-score at 10 µM; 310,000 compounds, 1.3% hits; AID 588676;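 active = calcium-response B-score plate-corrected more than 3 library SD below zero, starting fluorescence within 5 deviations, no agonist response on first addition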;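 note: peak minus trough fluorescence over baseline after final BAM8-22 challenge near maximal dose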
Target sequence (Q96LB2 whole entry, looked up): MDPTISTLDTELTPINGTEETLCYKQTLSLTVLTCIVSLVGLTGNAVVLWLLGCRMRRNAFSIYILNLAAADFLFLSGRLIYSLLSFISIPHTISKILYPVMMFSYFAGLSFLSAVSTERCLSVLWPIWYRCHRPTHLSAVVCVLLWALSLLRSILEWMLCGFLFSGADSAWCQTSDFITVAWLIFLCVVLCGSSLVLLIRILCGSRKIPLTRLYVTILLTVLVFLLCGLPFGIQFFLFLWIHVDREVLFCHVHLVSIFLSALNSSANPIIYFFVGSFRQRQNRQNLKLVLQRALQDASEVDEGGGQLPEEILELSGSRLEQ
RGS4 block = human RGS4 inhibition; P49798; 310,000 compounds, 0.45% hits; B-score at 10 µM; HEK293 M3R/RGS4 inducible, Fluo-4 calcium flux; stronger effect = higher value; triggered by carbachol at its EC20;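 active = B-score, a plate-corrected calcium signal, over three deviations above library mean, with baseline fluorescence within five deviations of library mean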;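 note: RGS4 expression induced by doxycycline in cells with stable M3 receptor; B-score is computed from the integrated fluorescence ratio over baseline after carbachol; higher B-score means a larger calcium signal and so more RGS4 inhibition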
Target sequence (P49798 whole entry, looked up): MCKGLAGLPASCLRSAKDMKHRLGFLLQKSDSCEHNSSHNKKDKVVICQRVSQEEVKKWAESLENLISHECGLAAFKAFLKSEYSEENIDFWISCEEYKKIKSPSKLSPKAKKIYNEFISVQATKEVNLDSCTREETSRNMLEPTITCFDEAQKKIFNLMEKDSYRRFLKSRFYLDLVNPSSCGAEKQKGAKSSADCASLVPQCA
MrgX1 allo act = human MrgX1 positive allosteric modulation, primary screen. MrgX1-HEK293, Fluo-4 calcium flux, FDSS; stronger effect = higher value. B-score at 10 µM. 310,000 compounds, 0.63% hits. AID 588675;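 active = plate-corrected calcium response at least 3 library SD above typical, normal starting fluorescence, not activating the receptor alone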;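 note: compound read alongside a low EC10 to EC30 dose of BAM8-22 agonist; peak minus trough fluorescence over baseline measured at the second addition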
RGS4 act = RGS4 potentiation or activation. HEK293 M3R/inducible RGS4, carbachol calcium flux Fluo4; stronger effect = lower value. B-score at 10 µM. 310,000 compounds, 0.92% hits. AID 463111;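 active = B-score of the integrated calcium signal more than 4 SD below the library mean, with starting fluorescence not abnormally high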;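 note: negative B-score means reduced calcium response which marks RGS4 activation or potentiation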
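Assay system: HEK293 FlpIn-TREx cells, stable M3R, doxycycline-inducible RGS4 / Probe or stimulus: carbachol, ECmax concentration / Times: overnight RGS4 induction, 30 min dye load 37 °C, 20 min compound RT / Signal: kinetic calcium fluorescence imaging with Fluo4-AM dye, 2 µM / Measure: Agonist-evoked peak-minus-minimum fluorescence over baseline, integrated ratio, B score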
MrgX1 ag = human MrgX1 receptor agonism, primary screen; Q96LB2; MrgX1-HEK293 cells, Fluo-4 calcium fluorescence, agonist mode; stronger effect = higher value; B-score at 10 µM; 310,000 compounds, 0.44% hits; AID 588627;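 active = calcium response B-score plate-corrected fluorescence ratio at least 3 library SD, with starting fluorescence B-score inside 5 SD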
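Assay system: MrgX1-expressing HEK293 cells / Amount: fifteen thousand cells per well / Doses: test compound in the initial addition of three / Timing: cells plated overnight, dye loaded 0.5 h 37 °C, 0.5 h room temperature / Technique: kinetic calcium dye fluorescence, Fluo-4 NW / Control set: positive and negative controls per plate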
MrgX1 PAM conf = human MrgX1 positive allosteric modulation, re-confirmation; shares compounds with MrgX1 allo act; MrgX1-HEK293, Fluo-4 calcium fluorescence, FDSS; activation (ratio percentage), % at 10 µM; 1,200 compounds, 13% hits;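 active = ratio at least 3 SD above the weak peptide control, stable starting fluorescence, no direct agonism earlier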;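 note: compound followed by low BAM8-22 agonist challenge near EC20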
HEK293 Ca flux = counter-screen for MrgX1 antagonists: effect in parental HEK293 cells. shares compounds with MrgX1 antag. Fluo-4 calcium fluorescence, FDSS. 4,000 compounds, 2% hits. AID 624111. fluorescence ratio F(max-min)/F0 at 10 µM;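 active = duplicate-averaged calcium fluorescence ratio at least three times the standard deviation of buffer wells, a nonspecific response in parental cells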
HEK293 Ca counter = activity in parental HEK293 cells without MrgX1; fluorescence ratio F(max-min)/F0 at 10 µM; parental HEK293 calcium flux, Fluo-4 fluorescence ratio; stronger effect = higher value; AID 624114; 4,000 compounds, 0.4% hits; shares compounds with MrgX1 antag;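 active = calcium fluorescence ratio, averaged over duplicates, at least 3 SD of the buffer-well ratio, meaning a nonspecific response in receptor-free cells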;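 note: untransfected parental HEK293 lacking MrgX1 used as counterscreen for MrgX1 allosteric activators; fluorescence change taken during the second addition on a kinetic imager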
HEK293 Ca cntr2 = MrgX1 activator counter-screen hit in parental HEK293 cells; Fluo-4 calcium fluorescence (FDSS); stronger effect = higher value; shares compounds with MrgX1 antag; 4,000 compounds, 8.7% hits; fluorescence ratio F(max-min)/F0 at 10 µM;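 active = calcium fluorescence ratio at least three times the spread of buffer wells, meaning a non-specific response in parental cells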
* = called active by the depositor; i = inactive; · = not tested or not shown.

SMILES	MrgX1 antag	RGS4 block	MrgX1 allo act	RGS4 act	MrgX1 ag	MrgX1 PAM conf	HEK293 Ca flux	HEK293 Ca counter	HEK293 Ca cntr2
COc1ccc(C2NC(=O)c3ccccc3O2)cc1 (stereo unspecified)	i	i	i	i	i	·	·	·	·
COc1cccc(N2CCN(c3ccc4nnc(CCC(=O)Nc5ccccn5)n4n3)CC2)c1	i	i	7.5*	i	i	i	i	i	i
COc1cc(/C=C(/C#N)C(=O)NCc2ccccc2)cc(OC)c1OC	i	i	36*	i	i	i	i	i	i
CCC(C)c1ccccc1NC(=S)NC(=O)c1ccco1 (stereo unspecified)	i	i	7.4*	i	i	i	i	i	i
Cc1ccc(N=C(NO)c2nonc2N)c(C)c1	i	i	i	i	i	·	·	·	·
Cc1nnc(SCC(=O)c2cc(C)n(-c3ccc4c(c3)OCO4)c2C)s1	i	i	16*	i	i	i	i	i	i
Cc1ccc2cc(C(c3nnnn3CC3CCCO3)N3CCc4ccccc4C3)c(=O)[nH]c2c1 (stereo unspecified)	i	i	i	i	i	·	·	·	·
CC1CC1C(=O)OCC(=O)Nc1ccccc1Oc1ccccc1 (stereo unspecified)	i	i	12*	i	i	i	i	i	i
O=C(COC(=O)CCC(=O)c1ccc(F)cc1)Nc1ccc2[nH]c(=O)[nH]c2c1	i	i	i	i	i	·	·	·	·
O=C(c1ccc(Br)cc1)N1CCN(S(=O)(=O)c2ccccc2)CC1	i	i	i	i	i	·	·	·	·
CCCC[C@@H]1CNCCN1CC1(c2ccccc2)CC1	i	i	i	i	i	·	·	·	·
COc1ccc(C2=C(Nc3ccc(C)cc3)c3ccccc3C2=O)cc1	i	i	11*	i	i	i	i	i	i
O=C(NN1C(=O)C2C3C=CC(C3)C2C1=O)c1ccccc1 (stereo unspecified)	i	i	i	i	i	·	·	·	·
NC(=O)C1CCN(C2=C(NS(=O)(=O)c3ccccc3)C(=O)c3ccccc3C2=O)CC1	i	i	i	i	i	·	·	·	·
CCC(=O)N1CCc2cc(S(=O)(=O)NCCC(=O)NC3CCCCCC3)ccc21	i	i	i	i	i	·	·	·	·
O=C(O)CC(NCc1ccco1)C(=O)Nc1cccc(O)c1 (stereo unspecified)	i	i	i	i	i	·	·	·	·
COc1ccc(-c2cn(-c3ccccc3)nc2CO)cc1	i	i	8.6*	i	i	i	i	i	i
Cc1ccc(S(=O)(=O)O/N=C2\CCCc3ccccc32)cc1	i	i	i	i	i	·	·	·	·
CC(C)(C)NC(=O)CSc1nc(-c2ccc(F)cc2)cs1	i	i	9.4*	i	i	i	i	i	i
COc1ccc(COC(=O)c2cccc(S(=O)(=O)N3CCCC3)c2)cc1F	i	i	i	i	i	·	·	·	·
O=C(COc1ccccc1)Nc1ccccc1N1CCN(c2ccccc2)CC1	i	i	13*	i	i	i	i	i	i
COCCN(C(=S)Nc1cc(C)cc(C)c1)C(C)c1ccco1 (stereo unspecified)	i	i	8.2*	i	i	i	i	i	i
COc1ccc(Nc2nc(-c3ccc4c(c3)NC(=O)CO4)cs2)cc1	i	i	i	i	i	·	·	·	·
CC(C)(C)c1csc(SCC(=O)Nc2ccc(Cl)cn2)n1	i	i	19*	i	i	5.1%*	i	i	i
